According to ChEMBL document CHEMBL1833906, “Design and evaluation of a novel fluorescent CB2 ligand as probe for receptor visualization in immune cells” (Bioorg Med Chem Lett, 2011):
Activity calls are given as the source filed them. The calls are words filed in the database; no cut-off is given here.

What was measured:
[1] = molecular target: Cannabinoid receptor 2 (Mus musculus) (UniProt P47936); assay: Binding affinity to cannabinoid CB2 receptor in non transfected BALB/c mouse CD4+ T cells at 5 uM after 30 mins […] by confocal microscopic analysis; assay type: cell-based; settings: T-cell
Chain of Cannabinoid receptor 2 (Mus musculus) (P47936 whole entry): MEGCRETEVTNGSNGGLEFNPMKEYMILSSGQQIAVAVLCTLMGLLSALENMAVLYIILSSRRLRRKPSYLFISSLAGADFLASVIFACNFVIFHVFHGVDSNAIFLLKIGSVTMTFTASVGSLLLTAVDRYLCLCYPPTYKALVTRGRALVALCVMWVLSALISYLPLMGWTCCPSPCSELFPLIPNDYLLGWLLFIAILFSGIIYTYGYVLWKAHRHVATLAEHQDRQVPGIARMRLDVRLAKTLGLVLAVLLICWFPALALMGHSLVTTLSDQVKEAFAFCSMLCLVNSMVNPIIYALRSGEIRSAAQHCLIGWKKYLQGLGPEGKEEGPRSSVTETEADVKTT

[2] = molecular target: 5-hydroxytryptamine receptor 2A (Homo sapiens) (UniProt P28223); assay: Displacement of [3H]-kentanserin from 5HT2A receptor at 10 uM
Chain of 5-hydroxytryptamine receptor 2A (Homo sapiens) (P28223 whole entry): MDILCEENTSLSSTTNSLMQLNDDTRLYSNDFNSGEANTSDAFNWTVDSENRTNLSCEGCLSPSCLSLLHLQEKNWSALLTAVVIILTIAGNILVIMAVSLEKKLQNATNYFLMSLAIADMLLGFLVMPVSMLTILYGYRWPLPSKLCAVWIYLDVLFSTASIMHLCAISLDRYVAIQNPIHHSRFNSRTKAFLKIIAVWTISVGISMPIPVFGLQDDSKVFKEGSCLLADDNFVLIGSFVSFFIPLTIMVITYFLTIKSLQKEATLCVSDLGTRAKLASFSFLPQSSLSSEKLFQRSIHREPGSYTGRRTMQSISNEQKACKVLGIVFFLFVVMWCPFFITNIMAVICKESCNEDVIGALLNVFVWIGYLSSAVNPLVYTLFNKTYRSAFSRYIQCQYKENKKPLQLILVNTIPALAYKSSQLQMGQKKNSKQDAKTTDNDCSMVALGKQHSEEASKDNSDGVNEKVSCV
Procedure, shortened: (§1)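 Single-point competitive radioligand binding screen at 10 µM test concentration, measured as % inhibition of radioligand binding. Radioligands: [3H]CP55940 for CB1, [3H]ketanserin for 5-HT2A, [3H]mesulergine for 5-HT2C. Run by the NIMH Psychoactive Drug Screening Program.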

[3] = molecular target: Cannabinoid receptor 2 (Mus musculus) (UniProt P47936); assay: Binding affinity to cannabinoid CB2 receptor in non transfected BALB/c mouse CD4+ T cells at 0.1 uM after 30 mins using […] by confocal microscopic analysis; assay type: cell-based; settings: T-cell
[4] = molecular target: Cannabinoid receptor 2 (Mus musculus) (UniProt P47936); assay: Binding affinity to cannabinoid CB2 receptor in non transfected BALB/c mouse CD4+ T cells after 30 mins […] by confocal microscopic analysis in presence of CB2 receptor agonist GW842166X; assay type: cell-based; settings: T-cell
[5] = molecular target: Cannabinoid receptor 1 (Homo sapiens) (UniProt P21554); assay: Displacement of [3H]-CP55940 from cannabinoid CB1 receptor at 10 uM; procedure, shortened: as §1
Chain of Cannabinoid receptor 1 (Homo sapiens) (P21554 whole entry): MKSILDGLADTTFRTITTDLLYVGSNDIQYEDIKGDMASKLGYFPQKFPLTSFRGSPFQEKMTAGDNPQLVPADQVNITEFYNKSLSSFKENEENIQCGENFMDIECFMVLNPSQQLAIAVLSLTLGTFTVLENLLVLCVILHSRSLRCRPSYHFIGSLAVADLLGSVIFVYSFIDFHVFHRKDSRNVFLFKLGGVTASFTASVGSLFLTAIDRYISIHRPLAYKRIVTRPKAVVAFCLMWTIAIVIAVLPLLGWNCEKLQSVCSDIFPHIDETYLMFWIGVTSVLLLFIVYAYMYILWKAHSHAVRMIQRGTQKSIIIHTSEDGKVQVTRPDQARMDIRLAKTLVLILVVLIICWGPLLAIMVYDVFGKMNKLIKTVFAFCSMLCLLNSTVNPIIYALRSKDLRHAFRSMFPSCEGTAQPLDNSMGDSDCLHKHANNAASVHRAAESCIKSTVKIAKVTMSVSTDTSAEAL

[6] = molecular target: T1, 5-hydroxytryptamine receptor 2C (Homo sapiens) (UniProt P28335); assay: Displacement of [3H]-mesulergine from 5HT2C receptor at 10 uM; procedure, shortened: as §1
T1 sequence (whole entry): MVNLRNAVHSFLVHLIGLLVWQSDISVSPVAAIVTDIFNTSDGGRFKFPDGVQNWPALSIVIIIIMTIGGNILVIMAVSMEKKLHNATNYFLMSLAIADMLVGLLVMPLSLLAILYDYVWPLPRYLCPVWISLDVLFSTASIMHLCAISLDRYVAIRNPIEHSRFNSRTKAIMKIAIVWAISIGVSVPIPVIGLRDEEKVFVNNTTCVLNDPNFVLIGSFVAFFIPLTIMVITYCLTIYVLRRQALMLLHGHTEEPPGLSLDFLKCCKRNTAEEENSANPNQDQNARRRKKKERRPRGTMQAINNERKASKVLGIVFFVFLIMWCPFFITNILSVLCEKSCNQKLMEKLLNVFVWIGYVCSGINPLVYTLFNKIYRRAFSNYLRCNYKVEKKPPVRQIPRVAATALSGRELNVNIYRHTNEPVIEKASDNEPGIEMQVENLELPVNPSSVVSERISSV

[7] = molecular target: Cannabinoid receptor 2 (Mus musculus) (UniProt P47936); assay: Binding affinity to cannabinoid CB2 receptor in mouse B lymphocytes at 5 uM after 30 mins using PE-conjugated anti-B220 antibody staining by flow cytometric analysis; assay type: cell-based
Procedure, shortened: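 Lung mononuclear cells from mice were prepared by collagenase digestion of lung tissue. They were stained with PE-conjugated anti-B220 antibody and NBD-labelled probe at 5 µM on ice for 30 min, then analysed by flow cytometry.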

Cannabinoid receptor 2 = Cannabinoid receptor 2 (Homo sapiens, UniProt P34972); assay: Displacement of [3H]-CP55940 from human recombinant cannabinoid CB2 receptor expressed in CHO-K1 cells; assay type: cell-based
Chain of Cannabinoid receptor 2 (P34972 whole entry): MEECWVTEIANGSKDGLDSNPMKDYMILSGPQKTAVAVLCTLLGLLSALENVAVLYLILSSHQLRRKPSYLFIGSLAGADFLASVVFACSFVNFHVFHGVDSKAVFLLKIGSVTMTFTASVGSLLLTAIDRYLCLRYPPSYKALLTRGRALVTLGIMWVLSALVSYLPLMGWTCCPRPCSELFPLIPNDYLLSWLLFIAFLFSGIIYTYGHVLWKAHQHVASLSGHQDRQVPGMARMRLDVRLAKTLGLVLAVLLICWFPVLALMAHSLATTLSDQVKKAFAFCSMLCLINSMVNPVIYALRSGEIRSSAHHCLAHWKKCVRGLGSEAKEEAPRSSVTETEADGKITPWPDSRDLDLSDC

[8] = molecular target: Cannabinoid receptor 2 (Mus musculus) (UniProt P47936); assay: Binding affinity to cannabinoid CB2 receptor in non transfected BALB/c mouse CD4+ T cells at 1 uM after 30 mins using PE-conjugated […] antibody staining by confocal microscopic analysis; assay type: cell-based; settings: T-cell
Procedure, shortened: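 T cells were purified from peripheral lymph nodes of BALB/c mice and stained with PE-conjugated anti-CD4 antibody plus NBD-labelled probe at 0.1, 1.0 or 5 µM. Incubation on ice for 30 min is stated for the 5 µM condition. CD4+ cells were imaged by confocal microscopy (x40).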

[9] = molecular target: Cannabinoid receptor 2 (Mus musculus) (UniProt P47936); assay: Binding affinity to cannabinoid CB2 receptor in mouse B lymphocytes at 5 uM after 30 mins using PE-conjugated anti-B220 antibody staining by flow cytometric analysis in presence of GW842166X; assay type: cell-based
Procedure, shortened: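 Mouse lung mononuclear cells, prepared by collagenase digestion, were first preincubated on ice for 5 min with the CB2 agonist GW842166X at 100 µM. They were then stained with PE-conjugated anti-B220 antibody and NBD-labelled probe at 5 µM on ice for 30 min, and analysed by flow cytometry.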

With `CCCCCN1C(=O)/C(=N\NC(=O)CN(C)c2ccc([N+](=O)[O-])c3nonc23)c2ccc(OC)cc21` as the compound, how does the Activity [1] read?
Its Activity is “Active”.

And the inhibition [2]?
Its inhibition is < 40%.

What about the Activity [3] of the same compound?
Its Activity is “inactive”.

What about the Activity [4] of the same compound?
Its Activity is “inactive”.

What about the inhibition [5] of the same compound?
The inhibition was < 40%.

And the inhibition [6]?
Its inhibition is < 40%.

And the Activity [7]?
Its Activity is “Active”.

What about the Ki (Cannabinoid receptor 2) of the same compound?
The Ki was 387 nM.

And the Activity [8]?
The Activity was “inactive”.

What about the Activity [9] of the same compound?
The Activity was “inactive”.
